Calls of active or inactive are those of the source.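 How the source made its calls, unless noted: active means fluorescence slope after compound addition differing from the mean of all tested samples at 99.7% confidence, mostly higher but some lower; inactive means the rest.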
What was measured:
[1] = inhibitors of TNFa-induced NFkB p65 translocation, primary screen, imaging, HUVEC, MLSMR starter and 10KST1 sets (AID 438;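 active means inhibition above 20% together with a positive visual image hit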;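 further: compound added about 3h40 before a 20 min TNFalpha stimulation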;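 on inhibition: signal is the nuclear over cytoplasmic p65 intensity ratio per well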); details: HUVEC TNFa-induced p65 nuclear translocation; cell count: measured here: nuclei count (cytotoxicity indicator), at 2.08 µM; inhibition: at 2 µM, stronger effect = higher value, 0% TNFa-plus-vehicle, 100% no-TNFa wells
[2] = inhibitors of E-selectin induction by TNFa, primary screen, imaging, HUVEC, immunofluorescence, MLSMR starter and 10KST1 sets (AID 487;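 active means visually confirmed hit in the image check and inhibition above 20%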;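 on inhibition: signal is fraction of cell area covered by stained E-selectin grains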;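 on nuclei count: 100% = median nuclei count of all wells on the same plate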); details: HUVEC TNFalpha-induced E-selectin immunofluorescence imaging, at 2 µM; inhibition: stronger effect = higher value; nuclei count: measured here: cell number, toxicity
[3] = DUSP6 inhibitors restoring Erk phosphorylation by chemical complementation, primary imaging in DUSP6-transfected HeLa (AID 609;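 active means compounds giving at least 50% inhibition in the cell-based MKP-3 phosphatase rescue imaging test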;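 on inhibition: phospho-Erk level distribution per well compared with pooled transfected vehicle control wells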); details: HeLa MKP-3 transfected, phospho-Erk imaging KS statistic, at 10 µM, cells stimulated with TPA for 15 min
[4] = molecular target: Dual specificity protein phosphatase 6 (Homo sapiens) (UniProt Q16828); test: as above; details: HeLa MKP-3 transfected, phospho-Erk imaging KS statistic; at 10 µM; stronger effect = higher value; cells stimulated with TPA for 15 min
[5] = molecular target: Voltage-gated potassium channel subunit beta-2 (Rattus norvegicus) (UniProt P62483); test: KvBeta enzyme negative modulators, primary screen, biochemical, NADPH fluorescence (AID 622;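 active means fluorescence slope higher than the sample average by over 3 SD, cut at about -0.22 in these data, passing the limit was not always enough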;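 further: slope of raw intensity against log time taken from 70 to 1610 s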); details: recombinant KvBeta, 4-cyanobenzaldehyde reduction, at 10 µM, stronger effect = higher value
[6] = molecular target: Voltage-gated potassium channel subunit beta-2 (Rattus norvegicus) (UniProt P62483); test: KvBeta positive modulators, primary screen, biochemical, NADPH fluorescence (AID 623;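 active means NADPH fluorescence slope more negative than the mean of all samples by about 3 SD, 99.7% confidence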;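 further: fluorescence intensity change per second fitted from 20 to 320 s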); details: Recombinant KvBeta, NADPH fluorescence decrease slope, 10 min; at 10 µM; stronger effect = lower value
[7] = molecular target: Muscarinic acetylcholine receptor M4 (Homo sapiens) (UniProt P08173); test: compounds altering M4/GIRK thallium flux, either direction, primary screen, M4 allosteric agonist project, cell-based, HEK293 M4/GIRK, BTC-AM (AID 625); details: at 10 µM, actives lie on both sides;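 further: thallium influx through GIRK channels coupled to M4 in HEK293 cells with BTC-AM dye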
In short: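 Material: M4/GIRK1/GIRK2 stable HEK293 cell line. Medium: pH 7.3 thallium assay buffer. Dosing: single compound concentration, 10 µM final. Schedule: 1 h dye loading, 2 min kinetic read. Measured by: kinetic fluorescence with BTC-AM dye. Read-out: post-addition slope, 15–24 s, of baseline-normalized fluorescence. Benchmarks: carbachol and DMSO controls.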

[8] = inhibitors of larval lipid processing in zebrafish, primary screen, whole organism, PED6 fluorescence, gall bladder and intestine (AID 686;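 active means a full or partial loss of lipid-probe fluorescence in the fish gall bladder, intestine or both, judged by eye; inactive means no fluorescence loss, or compound toxic to the fish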;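 further: larvae 5 to 7 days old with five fish per well; signal comes from phospholipase A2 cleavage of quenched PED6 carried via bile; overnight exposure to compound and PED6 before scoring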); details: Zebrafish larvae PED6 lipid processing, fluorescence scoring; screened at 20 µM (by protocol)
In short: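 System: live zebrafish larvae aged 5-7 days, whole organism; measure: graded gall bladder and intestinal fluorescence inhibition per well; incubation: overnight exposure; reagent: ingested quenched lipid PED6 at 100 nM; signal: By-eye fluorescence microscopy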

[9] = inhibitors of Chlamydomonas gravitaxis, primary screen, whole organism, Chlamydomonas reinhardtii, WT vs cilia-less mutant, absorbance, 96-well (AID 463189;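 active means inhibition at or above 50% relative to wild type and mutant plate controls; inactive means inhibition below 50%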;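 further: 0% = wild type cc124 cells in DMSO and 100% = ciliumless bld1 mutant cells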); details: OD600 absorbance, 2 days, at 10 µM, stronger effect = higher value
[10] = measured here: cell density z-score
[11] = measured here: nuclear c-Myc green intensity z-score
[12] = measured here: nuclear pErk red intensity z-score, stronger effect = higher value

Sequence of Dual specificity protein phosphatase 6 (Homo sapiens) (Q16828 whole entry, looked up): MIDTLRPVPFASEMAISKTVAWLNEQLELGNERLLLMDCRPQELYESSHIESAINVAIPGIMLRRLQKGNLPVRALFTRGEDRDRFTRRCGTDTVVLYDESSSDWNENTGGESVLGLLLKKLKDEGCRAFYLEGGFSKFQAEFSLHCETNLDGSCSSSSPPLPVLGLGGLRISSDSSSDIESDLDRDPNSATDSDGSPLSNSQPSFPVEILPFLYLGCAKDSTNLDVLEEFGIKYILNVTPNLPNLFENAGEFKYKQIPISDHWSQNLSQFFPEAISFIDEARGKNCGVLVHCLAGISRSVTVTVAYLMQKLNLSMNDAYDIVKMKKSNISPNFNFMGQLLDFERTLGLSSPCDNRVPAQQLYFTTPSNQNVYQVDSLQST
Sequence of Muscarinic acetylcholine receptor M4 (Homo sapiens) (P08173 whole entry, looked up): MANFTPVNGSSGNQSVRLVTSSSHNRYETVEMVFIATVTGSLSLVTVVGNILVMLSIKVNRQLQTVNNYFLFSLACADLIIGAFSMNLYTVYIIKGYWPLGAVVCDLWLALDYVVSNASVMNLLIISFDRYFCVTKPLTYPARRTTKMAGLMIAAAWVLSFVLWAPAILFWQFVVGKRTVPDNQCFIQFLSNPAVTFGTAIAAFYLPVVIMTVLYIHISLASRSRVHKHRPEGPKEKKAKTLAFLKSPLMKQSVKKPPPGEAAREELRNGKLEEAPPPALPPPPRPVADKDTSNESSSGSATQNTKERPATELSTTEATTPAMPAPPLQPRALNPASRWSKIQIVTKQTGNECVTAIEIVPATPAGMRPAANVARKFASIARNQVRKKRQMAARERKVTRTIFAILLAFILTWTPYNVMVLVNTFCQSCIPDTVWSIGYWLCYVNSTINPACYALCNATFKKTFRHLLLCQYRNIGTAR
Sequence of Voltage-gated potassium channel subunit beta-2 (Rattus norvegicus) (P62483 whole entry, looked up): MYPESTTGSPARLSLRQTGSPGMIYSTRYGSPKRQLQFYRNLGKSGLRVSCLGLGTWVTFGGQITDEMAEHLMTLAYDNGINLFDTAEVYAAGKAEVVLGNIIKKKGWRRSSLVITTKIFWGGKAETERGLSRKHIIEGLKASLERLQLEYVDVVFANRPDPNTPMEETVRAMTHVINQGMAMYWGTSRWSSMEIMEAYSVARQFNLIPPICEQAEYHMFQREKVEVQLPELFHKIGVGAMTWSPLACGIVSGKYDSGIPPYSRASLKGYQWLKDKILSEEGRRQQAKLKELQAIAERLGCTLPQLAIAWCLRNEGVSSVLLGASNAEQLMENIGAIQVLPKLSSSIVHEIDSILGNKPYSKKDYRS

SMILES | cell count [1] | inhibition [1] | inhibition [2] | nuclei count [2] | z-score [3, 10] | z-score [3, 11] | z-score [3, 12] | inhibition [4] | fluorescence slope [5] | NADPH fluorescence slope [6] | fluorescence slope [7] | outcome [8] | inhibition [9]
O=C(CC(c1ccco1)S(=O)(=O)c1ccccc1)c1ccc(F)cc1 (stereo not drawn) | 585 | -2% (inactive) | -105% (inactive) | 138% | -0.324 | 0.355 | 1.32 | -14.6% (inactive) | -0.413 (inactive) | -0.000113 (inactive) | 0.00466 (inactive) | inactive | 28.8% (inactive)
CCN(CC)C(=O)CSc1nc2ccccc2c(=O)n1CC1CCCCC1 | 355 | -2.2% (inactive) | 4% (inactive) | 108% | -1.94 | 0.923 | -0.374 | 1.42% (inactive) | -0.484 (inactive) | 5.7e-06 (inactive) | 0.00498 (inactive) | inactive | 7.22% (inactive)
COC(=O)[C@H]1CCCN1C(=O)Nc1cccc(Oc2c(F)c(F)c(F)c(F)c2F)c1 | 709 | -2.1% (inactive) | 2.5% (inactive) | 205% | 0.848 | 0.709 | 0.784 | 13.4% (inactive) | -0.396 (inactive) | -4.7e-05 (inactive) | 0.00536 (inactive) | inactive | 36.9% (inactive)
CCCn1c(SCC#N)nc2c(c1=O)C1(CCCC1)Cc1ccccc1-2 | 547 | -1.4% (inactive) | -10.8% (inactive) | 185% | -0.545 | 0.717 | -0.241 | 3.97% (inactive) | -0.402 (inactive) | -3.9e-05 (inactive) | 0.00798 (inactive) | inactive | -14.9% (inactive)
CCOC(=O)CNC(=O)CNC(=O)c1ccc(OCC(C)C)cc1 | 694 | 2.1% (inactive) | -9.7% (inactive) | 146% | 0.797 | 0.341 | 0.093 | -5.81% (inactive) | -0.458 (inactive) | -5.4e-05 (inactive) | 0.00522 (inactive) | inactive | -6.07% (inactive)
COc1ccc2c(c1)c(C(=O)CN1CCOCC1)c(C)n2C | 628 | 0.5% (inactive) | 57.3% (inactive) | 85.8% | -0.409 | -0.95 | 1.79 | 17.8% (inactive) | -0.48 (inactive) | -5.6e-05 (inactive) | 0.00679 (inactive) | active; weak signal in gallbladder and intestine | 27.4% (inactive)
O=C1C=C(N2CCN(C3=CC(=O)CCC3)CC2)CCC1 | 493 | -0.4% (inactive) | 4.1% (inactive) | 100% | -1.82 | 2.6 | 0.89 | -0.233% (inactive) | -0.469 (inactive) | -6.9e-05 (inactive) | 0.00636 (inactive) | inactive | -18.9% (inactive)
Cc1ccc(-c2nnc(-c3ccccc3)o2)cc1Br | 570 | -3.8% (inactive) | 33% (inactive) | 98.9% | -0.752 | 0.492 | -1.02 | 1.63% (inactive) | -0.564 (inactive) | 6e-06 (inactive) | 0.00616 (inactive) | inactive | 2.02% (inactive)
CN(C)c1cccc2c(S(=O)(=O)N3CCOCC3)cccc12 | 607 | -7.5% (inactive) | -24.7% (inactive) | 157% | -2.51 | 1.31 | -0.367 | -9.91% (inactive) | -0.275 (inactive) | -7.8e-05 (inactive) | 0.00799 (inactive) | inactive | -1.61% (inactive)
Cc1ccc(S(=O)(=O)N(CC(O)CN(C)C)c2ccccc2)cc1 (stereo not drawn) | 534 | -13.1% (inactive) | -98.3% (inactive) | 180% | 0.563 | -0.408 | -0.341 | -6.59% (inactive) | -0.412 (inactive) | -7e-05 (inactive) | 0.00541 (inactive) | inactive | 2.93% (inactive)
c1ccc2c(N3CCCCC3)nc(N3CCCCC3)nc2c1 | 497 | -2.8% (inactive) | 20.7% (inactive) | 159% | -1.53 | 0.598 | 1.04 | 1.9e-07% (inactive) | -0.388 (inactive) | -3.5e-05 (inactive) | 0.00468 (inactive) | inactive | 4.68% (inactive)
COc1ccccc1C(=O)Nc1cc(Cl)ccc1O | 582 | -2.4% (inactive) | -76% (inactive) | 123% | -1.1 | 0.45 | 1.34 | 9.42% (inactive) | -0.431 (inactive) | -0.000129 (inactive) | 0.00516 (inactive) | inactive | 21.5% (inactive)
Cc1nnc(N2CCOCC2)c2ccccc12 | 590 | -0.6% (inactive) | -63.6% (inactive) | 148% | 0.561 | 0.102 | -1.27 | 1.63% (inactive) | -0.472 (inactive) | -0.000134 (inactive) | 0.00562 (inactive) | inactive | 14.9% (inactive)
Cn1c(=O)c2c(nc(Br)n2Cc2ccc3ccccc3c2)n(C)c1=O | 623 | -9.2% (inactive) | -12.5% (inactive) | 163% | -0.362 | -0.997 | 0.811 | -8.95% (inactive) | -0.5 (inactive) | -5.2e-05 (inactive) | 0.00605 (inactive) | inactive | 5.52% (inactive)
O=C1CC(c2ccccc2)n2nc(NS(=O)(=O)c3ccccc3)nc2N1 (stereo not drawn) | 363 | -12.1% (inactive) | -108% (inactive) | 114% | 1.38 | -0.224 | -0.593 | 14.4% (inactive) | -0.486 (inactive) | -2.9e-05 (inactive) | 0.00519 (inactive) | inactive | -8.7% (inactive)
Cc1cc(C)n(CC2CC(=O)N(c3cc(Cl)cc(Cl)c3)C2=O)n1 (stereo not drawn) | 656 | 50.4% (active) | -80.7% (inactive) | 103% | -0.905 | 0.888 | -1.76 | -9.53% (inactive) | -0.548 (inactive) | -7.9e-05 (inactive) | 0.00628 (inactive) | inactive | 10.7% (inactive)
CCOC(=O)CC(=O)CSc1nnc2sc3ccccc3n12 | 493 | -14.5% (inactive) | 27.3% (inactive) | 174% | 0.311 | 0.752 | -0.0836 | 3.97% (inactive) | -0.427 (inactive) | -3e-05 (inactive) | 0.0062 (inactive) | inactive | 6.97% (inactive)
CCn1c(SCC(=O)Nc2ccccc2C(=O)OC)nnc1-c1ccc(N)cc1 | 653 | 2.4% (inactive) | 7.2% (inactive) | 176% | 0.614 | 0.0177 | -0.913 | 22.1% (inactive) | -0.46 (inactive) | -4.1e-05 (inactive) | 0.00557 (inactive) | inactive | 19.8% (inactive)
CCC(=O)Nc1ccc(-c2nnc(-c3ccccc3)o2)cc1 | 647 | 1.6% (inactive) | 18.6% (inactive) | 89.6% | 1.36 | -0.514 | 1.06 | 1.63% (inactive) | -0.444 (inactive) | -8.1e-05 (inactive) | 0.00653 (inactive) | inactive | 30.3% (inactive)
CCc1cc(=O)oc2cc(C)c(CN3CCCC(C)C3)c(O)c12 (stereo not drawn) | 539 | -7.1% (inactive) | -2.7% (inactive) | 109% | 1.56 | 0.423 | -0.74 | 12.7% (inactive) | -0.486 (inactive) | -2.8e-05 (inactive) | 0.00473 (inactive) | inactive | -8.79% (inactive)
COc1ccc(C2CC(c3ccccc3)Nc3nc(N)nn32)cc1 (stereo not drawn) | 377 | 4.8% (inactive) | -29.3% (inactive) | 110% | -1.01 | -0.362 | -0.446 | 1.48% (inactive) | -0.495 (inactive) | -1.6e-05 (inactive) | 0.00558 (inactive) | inactive | -15% (inactive)

Source: PubChem BioAssay
